One block for each molecule: values may come before it. Calls of active or inactive are those of the source. No cut-off for these calls is given here.
Columns and labels:
HeLa [1] = assay: Antiproliferative activity against human HeLa cells assessed as reduction in cell growth after 48 hrs by MTT assay; format: functional, cell-based
HeLa [2] = assay: Induction of cell cycle arrest in human HeLa cells assessed as accumulation at G2/M phase at 15 uM after 24 hrs by PI staining based flow cytometric analysis (reference value: 11.76%); format: functional
HeLa [3] = assay: Induction of cell cycle arrest in human HeLa cells assessed as accumulation at G0/G1 phase at 30 uM after 24 hrs by PI staining based flow cytometric analysis (reference value: 69.86%); format: functional
Tubulin (Homo sapiens) [4] = molecular target: T1, Tubulin (Homo sapiens) (UniProt P68371+Q9H4B7+P0DPH7+P68366+Q13509+Q71U36+P04350+Q3ZCM7+P07437+P68363+Q9BQE3+Q6PEY2+Q13885+Q9BVA1+Q9BUF5); assay: Inhibition of tubulin polymerization (unknown origin) at 10 uM relative to control; format: protein-complex assay
Procedure, shortened: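 In vitro tubulin polymerization measured with compounds at a final concentration of 10 μM; result given as percent inhibition.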

HeLa [5] = assay: Induction of cell cycle arrest in human HeLa cells assessed as accumulation at G0/G1 phase at 7.5 uM after 24 hrs by PI staining based flow cytometric analysis (reference value: 69.86%); format: functional
HeLa [6] = assay: Induction of cell cycle arrest in human HeLa cells assessed as accumulation of cells at G2/M phase after 24 hrs by PI-staining based flow cytometric analysis; format: functional
HeLa [7] = assay: Induction of cell cycle arrest in human HeLa cells assessed as debris content at 15 uM after 24 hrs by PI staining based flow cytometric analysis (reference value: 0.05%); format: functional
HCT-116 = assay: Antiproliferative activity against human HCT116 cells assessed as reduction in cell viability; format: functional, cell-based
HeLa [8] = assay: Induction of cell cycle arrest in human HeLa cells assessed as accumulation at G2/M phase at 30 uM after 24 hrs by PI staining based flow cytometric analysis (reference value: 11.76%); format: functional
PC-3 = assay: Antiproliferative activity against human PC3 cells assessed as reduction in cell viability; format: functional, cell-based
Tubulin (Homo sapiens) [9] = molecular target: T1, Tubulin (Homo sapiens); assay: Inhibition of tubulin polymerization in human HeLa cells assessed as microtubule spindle shrinkage around nucleus at 15 to 30 uM after 12 hrs by immunofluorescence based confocal microscopy; format: cell-based
Procedure, shortened: (§1)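 HeLa cells grown on glass coverslips, incubated with compound at 15 or 30 μM for 12 h, then fixed; α- and β-tubulin visualized by immunocytochemistry and confocal microscopy, compared with untreated cells.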

Tubulin (Homo sapiens) [10] = molecular target: T1, Tubulin (Homo sapiens); assay: Inhibition of tubulin polymerization in human HeLa cells assessed as disruption of beta tubulin at 15 to 30 uM after 12 hrs by immunofluorescence based confocal microscopy; format: cell-based; procedure, shortened: as §1
HeLa [11] = assay: Induction of cell cycle arrest in human HeLa cells assessed as accumulation at S phase at 7.5 uM after 24 hrs by PI staining based flow cytometric analysis (reference value: 18.38%); format: functional
HeLa [12] = assay: Induction of cell cycle arrest in human HeLa cells assessed as accumulation at G2/M phase at 7.5 uM after 24 hrs by PI staining based flow cytometric analysis (reference value: 11.76%); format: functional
Tubulin (Homo sapiens) [13] = molecular target: T1, Tubulin (Homo sapiens); assay: Inhibition of tubulin polymerization in human HeLa cells assessed as disruption of alpha tubulin at 15 to 30 uM after 12 hrs by immunofluorescence based confocal microscopy; format: cell-based; procedure, shortened: as §1
HeLa [14] = assay: Induction of cell cycle arrest in human HeLa cells assessed as debris content at 30 uM after 24 hrs by PI staining based flow cytometric analysis (reference value: 0.05%); format: functional
HeLa [15] = assay: Induction of cell cycle arrest in human HeLa cells assessed as accumulation at S phase at 15 uM after 24 hrs by PI staining based flow cytometric analysis (reference value: 18.38%); format: functional
HeLa [16] = assay: Induction of cell cycle arrest in human HeLa cells assessed as accumulation at G0/G1 phase at 15 uM after 24 hrs by PI staining based flow cytometric analysis (reference value: 69.86%); format: functional
HeLa [17] = assay: Induction of cell cycle arrest in human HeLa cells assessed as debris content at 7.5 uM after 24 hrs by PI staining based flow cytometric analysis (reference value: 0.05%); format: functional
Tubulin (Homo sapiens) [18] = molecular target: T1, Tubulin (Homo sapiens); assay: Inhibition of tubulin polymerization in human HeLa cells assessed as cell membrane rounding at 15 to 30 uM after 12 hrs by immunofluorescence based confocal microscopy; procedure, shortened: as §1
HeLa [19] = assay: Induction of cell cycle arrest in human HeLa cells assessed as accumulation at S phase at 30 uM after 24 hrs by PI staining based flow cytometric analysis (reference value: 18.38%); format: functional
HeLa [20] = assay: Antiproliferative activity against human HeLa cells assessed as reduction in cell viability; format: functional, cell-based

- IC50 (HeLa [1]): > 100 µM
SMILES: COc1cc(NCC(=O)Nc2c(C(=O)c3ccccc3)[nH]c3cc(Cl)ccc23)cc(OC)c1OC

- IC50 (HeLa [1]): 56.8 µM
SMILES: O=C(Nc1ccncc1)C(=O)Nc1c(C(=O)c2ccco2)[nH]c2ccccc12

- IC50 (HeLa [1]): 27.9 µM
SMILES: COc1ccc(C(=O)c2[nH]c3ccccc3c2NC(=O)CNc2ccccc2C)cc1

- inhibition (Tubulin (Homo sapiens) [4]): 29%
- IC50 (HCT-116): 20.4 µM
- IC50 (PC-3): 15.8 µM
- IC50 (HeLa [1]): 18.3 µM
SMILES: COc1ccc(C(=O)c2[nH]c3cc(Cl)ccc3c2NC(=O)CNc2ccc(C)cc2)cc1

- IC50 (HeLa [1]): 56.9 µM
SMILES: Cc1ccc2c(NC(=O)C(=O)Nc3ccncc3)c(C(=O)c3ccco3)[nH]c2c1

- IC50 (HeLa [1]): > 100 µM
SMILES: Cc1ccc2c(NC(=O)C(=O)Nc3ccncc3)c(C(=O)C3CC3)[nH]c2c1

- IC50 (HeLa [1]): 21.8 µM
SMILES: O=C(Nc1ccncc1)C(=O)Nc1c(C(=O)c2ccco2)[nH]c2cc(Cl)ccc12

- IC50 (HeLa [1]): > 100 µM
SMILES: O=C(Nc1ccccc1)C(=O)Nc1c(C(=O)C2CC2)[nH]c2ccccc12

- inhibition (Tubulin (Homo sapiens) [4]): 7%
- IC50 (HCT-116): 46.9 µM
- IC50 (PC-3): 43.7 µM
- IC50 (HeLa [1]): 16.2 µM
SMILES: COc1ccc(NCC(=O)Nc2c(C(=O)c3ccc(OC)cc3)[nH]c3ccccc23)cc1

- IC50 (HeLa [1]): > 100 µM
SMILES: COc1ccc(C(=O)c2[nH]c3cc(Cl)ccc3c2NC(=O)CNc2cc(OC)c(OC)c(OC)c2)cc1

- IC50 (HeLa [1]): 82.3 µM
SMILES: Cc1ccc2c(NC(=O)C(=O)Nc3ccccc3)c(C(=O)C3CC3)[nH]c2c1

- inhibition (Tubulin (Homo sapiens) [4]): 43%
- IC50 (HCT-116): 18.2 µM
- IC50 (PC-3): 21.8 µM
- IC50 (HeLa [1]): 16.7 µM
SMILES: COc1ccc(C(=O)c2[nH]c3cc(Cl)ccc3c2NC(=O)CNc2ccc(F)cc2)cc1

- IC50 (HeLa [1]): 29.2 µM
SMILES: O=C(Nc1ccccc1)C(=O)Nc1c(C(=O)c2ccccc2)[nH]c2cc(Cl)ccc12

- IC50 (HeLa [1]): 76.7 µM
SMILES: O=C(Nc1ccccc1)C(=O)Nc1c[nH]c2ccccc12

- IC50 (HeLa [1]): > 100 µM
SMILES: O=C(Nc1ccncc1)C(=O)Nc1c(C(=O)C2CC2)[nH]c2ccccc12

The next lines start with the molecule.

SMILES: CC(=O)c1[nH]c2ccccc2c1NC(=O)C(=O)Nc1ccncc1
- IC50 (HeLa [1]): 62.4 µM

SMILES: CC(=O)c1[nH]c2cc(C)ccc2c1NC(=O)C(=O)Nc1ccncc1
- IC50 (HeLa [1]): > 100 µM

SMILES: O=C(CNc1ccccc1)Nc1c(C(=O)c2ccccc2)[nH]c2cc(Cl)ccc12
- Activity (HeLa [2]): 20.7%
- Activity (HeLa [3]): 64.24%
- inhibition (Tubulin (Homo sapiens) [4]): 46%
- Activity (HeLa [5]): 68.1%
- Activity (HeLa [6]): Dose-dependent effect
- Activity (HeLa [7]): 0%
- IC50 (HCT-116): 12 µM
- Activity (HeLa [8]): 25.2%
- IC50 (PC-3): 14.4 µM
- IC50 (HeLa [1]): 15.4 µM
- inhibition (Tubulin (Homo sapiens) [9]): Active
- inhibition (Tubulin (Homo sapiens) [10]): Active
- Activity (HeLa [11]): 17.7%
- Activity (HeLa [12]): 14.2%
- inhibition (Tubulin (Homo sapiens) [13]): Active
- Activity (HeLa [14]): 0.07%
- Activity (HeLa [15]): 14.73%
- Activity (HeLa [16]): 64.57%
- Activity (HeLa [17]): 0.04%
- inhibition (Tubulin (Homo sapiens) [18]): Active
- Activity (HeLa [19]): 10.56%

SMILES: Cc1ccc(C(=O)c2[nH]c3ccccc3c2NC(=O)CNc2ccccc2C)cc1
- IC50 (HeLa [1]): 31.1 µM

SMILES: COc1cc2c(c(OC)c1OC)-c1ccc(OC)c(=O)cc1[C@@H](NC(C)=O)CC2 [COLCHICINE]
- IC50 (HCT-116): 0.25 µM
- IC50 (HeLa [1]): 0.03 µM

SMILES: O=C(Nc1ccncc1)C(=O)Nc1c(C(=O)C2CC2)[nH]c2cc(Cl)ccc12
- IC50 (HeLa [1]): 80.7 µM

SMILES: O=C(Nc1ccncc1)C(=O)Nc1c(C(=O)c2ccccc2)[nH]c2ccccc12
- IC50 (HeLa [1]): 85.3 µM

SMILES: O=C(Nc1ccccc1)C(=O)Nc1c(C(=O)C2CC2)[nH]c2cc(Cl)ccc12
- IC50 (HeLa [1]): > 100 µM

SMILES: O=C(Nc1ccccc1)C(=O)Nc1c(C(=O)c2ccccc2)[nH]c2ccccc12
- IC50 (HeLa [1]): 62.9 µM

SMILES: Cc1ccc2c(NC(=O)C(=O)Nc3ccncc3)c(C(=O)c3ccccc3)[nH]c2c1
- IC50 (HeLa [1]): 75.1 µM

SMILES: O=C(Nc1ccncc1)C(=O)c1cn(Cc2ccc(Cl)cc2)c2ccccc12 [INDIBULIN]
- IC50 (HeLa [20]): 0.115 µM

SMILES: Cc1ccc2c(NC(=O)C(=O)Nc3ccccc3)c(C(=O)c3ccccc3)[nH]c2c1
- IC50 (HeLa [1]): 55.2 µM

SMILES: O=C(Nc1ccncc1)C(=O)Nc1c[nH]c2ccccc12
- IC50 (HeLa [1]): > 100 µM

SMILES: O=C(Nc1ccncc1)C(=O)Nc1c(C(=O)c2ccccc2)[nH]c2cc(Cl)ccc12
- IC50 (HeLa [1]): > 100 µM

SMILES: CC(=O)c1[nH]c2cc(Cl)ccc2c1NC(=O)C(=O)Nc1ccncc1
- IC50 (HeLa [1]): 69.6 µM

Reference: ChEMBL document CHEMBL4602616, “Design, synthesis and biological evaluation of novel indole-based oxalamide and aminoacetamide derivatives as tubulin polymerization inhibitors” (Bioorg Med Chem Lett, 2020)
